Source: the M2OR odorant receptor database

How the values were obtained:
Settings in all cases: stereoisomer not certain
Or1m1 (Mus musculus) = target: T1, Or1m1 (Mus musculus) (UniProt Q8VFM9)
T1 sequence (whole entry): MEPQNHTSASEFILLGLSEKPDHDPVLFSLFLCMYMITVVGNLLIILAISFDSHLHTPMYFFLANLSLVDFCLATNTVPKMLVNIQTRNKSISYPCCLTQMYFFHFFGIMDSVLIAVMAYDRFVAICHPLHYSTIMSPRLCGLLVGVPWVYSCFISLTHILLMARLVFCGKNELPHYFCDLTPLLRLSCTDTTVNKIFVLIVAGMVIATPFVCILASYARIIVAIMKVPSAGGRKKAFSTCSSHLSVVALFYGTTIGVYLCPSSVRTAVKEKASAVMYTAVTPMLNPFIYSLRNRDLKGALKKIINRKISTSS
Method in brief: (§1)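 Transient luciferase assays in mammalian cell lines were common, though methods varied by source. The values come from published papers and their supplementary material, with extra details from the original authors when needed. Responsive refers to a measured signal the original authors judged statistically different from baseline, and non-responsive (inactive) to the remainder.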

Or5ar1 (Mus musculus) = target: T2, Or5ar1 (Mus musculus) (UniProt Q8VGS3)
T2 sequence (whole entry): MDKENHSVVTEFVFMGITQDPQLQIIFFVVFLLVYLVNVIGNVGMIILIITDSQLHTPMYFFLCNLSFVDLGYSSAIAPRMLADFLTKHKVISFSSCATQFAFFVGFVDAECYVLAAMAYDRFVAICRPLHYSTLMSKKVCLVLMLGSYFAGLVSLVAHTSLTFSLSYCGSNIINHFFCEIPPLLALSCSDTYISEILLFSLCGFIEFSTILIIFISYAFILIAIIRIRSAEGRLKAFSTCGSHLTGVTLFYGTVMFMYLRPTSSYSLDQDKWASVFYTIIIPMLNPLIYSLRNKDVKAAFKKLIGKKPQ
Method in brief: as §1

Or2c1 (Mus musculus) = target: T3, Or2c1 (Mus musculus) (UniProt P23275)
T3 sequence (whole entry): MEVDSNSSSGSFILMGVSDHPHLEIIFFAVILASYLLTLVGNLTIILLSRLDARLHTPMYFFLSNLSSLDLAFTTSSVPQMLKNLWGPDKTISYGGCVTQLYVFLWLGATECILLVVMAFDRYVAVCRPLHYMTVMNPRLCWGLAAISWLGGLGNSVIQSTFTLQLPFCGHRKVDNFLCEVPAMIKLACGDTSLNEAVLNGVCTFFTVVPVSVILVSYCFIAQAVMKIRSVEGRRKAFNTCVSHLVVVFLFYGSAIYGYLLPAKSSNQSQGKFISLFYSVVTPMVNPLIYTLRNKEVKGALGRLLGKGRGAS
Method in brief: as §1

Or10j5 (Mus musculus) = target: T4, Or10j5 (Mus musculus) (UniProt Q62007)
T4 sequence (whole entry): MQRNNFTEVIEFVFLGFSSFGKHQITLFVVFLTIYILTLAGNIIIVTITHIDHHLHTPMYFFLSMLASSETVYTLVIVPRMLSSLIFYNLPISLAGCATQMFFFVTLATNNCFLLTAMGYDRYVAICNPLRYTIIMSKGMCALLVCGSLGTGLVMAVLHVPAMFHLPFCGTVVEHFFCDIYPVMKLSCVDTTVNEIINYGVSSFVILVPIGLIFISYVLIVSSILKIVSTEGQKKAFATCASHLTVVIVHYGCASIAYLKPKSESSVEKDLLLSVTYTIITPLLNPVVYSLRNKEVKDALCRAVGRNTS
Method in brief: as §1
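Note: active if original authors judged signal statistically different from baseline.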

SMILES	odorant receptor agonist call (Or1m1 (Mus musculus))	odorant receptor agonist call (Or5ar1 (Mus musculus))	odorant receptor agonist call (Or2c1 (Mus musculus))	odorant receptor agonist call (Or10j5 (Mus musculus))
Cc1ccc(C(C)C)c(O)c1	inactive	inactive	–	–
CCCCCC1=C(C)CCC1=O	inactive	inactive	inactive	–
COc1cc(C(=O)O)ccc1O	inactive	inactive	inactive	–
CCCC(C)=O	–	inactive	inactive	inactive
O=C(c1ccccc1)c1ccccc1	inactive	inactive	inactive	–
CCCCCCCCO	inactive	inactive	inactive	–
CCCCCC(=O)CC	inactive	inactive	inactive	–
CCCC(=O)C(C)=O	inactive	inactive	active	–
